In ChEMBL document CHEMBL4706643 (J Med Chem, 2021):
Activity calls are given as the source filed them. The rule behind the calls is not given here.

Key:
[1] = Cmax in C57BL/6 mouse at 10 mg/kg, ip; type: ADME, organism-based; set-up: route intraperitoneal, dose 10 mg/kg; conditions: in vivo
Summary of the method: (§1)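 Male C57BL/6 mice (n = 3), single dose IV 5 mg/kg, IP 10 mg/kg or PO 10 mg/kg in DMSO:cremophor:0.9% NaCl 5:5:90; plasma parameters reported as means.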

HepG2 = assay: (§2) Antiviral activity against HBV genotype C infected in human HepG2-NTCP cells assessed as reduction in HBeAg secretion at 2 uM cells inoculated with virus for 4 hrs at room temperature and 37 degree C for 24 hrs followed inoculum changed with PMM medium for every 2 days until day 5 post infection by ELISA; type: functional, cell-based; conditions: time 28.0 hrs
Summary of the method: (§3)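 HepG2-NTCP cells seeded 4–6 h, then primary maintenance medium 20–24 h; virus inoculum plus compound dilutions 4 h at room temperature, then 37 °C 24 h; medium changed every 2 days to PMM with 2% FBS until day 5 post infection. Secreted HBeAg measured by ELISA; IC50 by nonlinear regression from six or more points, three repeats.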

[2] = Half life in C57BL/6 mouse at 10 mg/kg, ip; type: ADME, organism-based; conditions: in vivo; summary of the method: as §1
Hepatitis B virus [3] = assay: (§4) Antiviral activity against HBV infected in human HepG2-NTCP cells assessed as reduction in HBeAg secretion cells inoculated with virus for 4 hrs at room temperature and 37 degree C for 24 hrs followed inoculum changed with PMM medium for every 2 days until day 5 post infection by ELISA; type: functional, organism-based
Hepatitis B virus [4] = assay: Antiviral activity against HBV infected in primary human hepatocytes; type: functional, organism-based; conditions: Hepatocyte
Hepatitis B virus [5] = assay: as §2, with “genotype B” for “genotype C”; type: functional, organism-based; conditions: time 28.0 hrs; summary of the method: as §3
[6] = Half life in C57BL/6 mouse at 10 mg/kg, po; type: ADME, organism-based; conditions: in vivo; summary of the method: as §1
Hepatitis B virus [7] = assay: as §4, with “HBV cccDNA levels” for “HBeAg secretion”, “DIG-labelled probe based southern blot analysis” for “ELISA”; type: functional, organism-based; conditions: time 28.0 hrs
Summary of the method: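 HepG2-NTCP cells infected with compound added together with HBV inoculum; DNA harvested day 5 post infection by modified Hirt extraction. Southern blot on 1.2% agarose, UV cross-linked, hybridised at 50 °C overnight with DIG-labelled full-length genotype D HBV genomic probe; chemiluminescent detection; 3.2, 2.1 and 1.7 kb HBV fragments as markers.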

[8] = Half life in C57BL/6 mouse plasma at 5 mg/kg, iv; type: ADME, organism-based; summary of the method: as §1
Hepatitis delta virus [9] = assay: Antiviral activity against HDV infected in C57B/L transgenic mouse harbouring human NTCP assessed as decrease in viral RNA levels in liver at 40 mg/kg, ip administered for 2 consecutive days followed by HDV challenge at day 2 and measured at day 8 post infection by qPCR analysis; type: functional, organism-based; conditions: time 8.0 day
Summary of the method: (§5)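 Neonatal hNTCP-transgenic C57B/L mice received 40 mg/kg i.p. before HDV inoculation, either once or on two consecutive days (n = 4 per group; vehicle group n = 5). HDV was given at 5 × 10⁹ Geq i.p. on day 9 after birth, and mice were sacrificed on day 15. Liver RNA was assayed by RT-qPCR on cDNA from 20 ng RNA, with NTCP mRNA also measured. Group medians are shown.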

[10] = molecular target: T1, Solute carrier organic anion transporter family member 1B1 (Homo sapiens, UniProt Q9Y6L6); assay: Inhibition of OATP1B1 (unknown origin) mediated [3H]-estrone sulfate uptake expressed in human HepG2 cells; type: cell-based
T1 sequence (Q9Y6L6 whole entry): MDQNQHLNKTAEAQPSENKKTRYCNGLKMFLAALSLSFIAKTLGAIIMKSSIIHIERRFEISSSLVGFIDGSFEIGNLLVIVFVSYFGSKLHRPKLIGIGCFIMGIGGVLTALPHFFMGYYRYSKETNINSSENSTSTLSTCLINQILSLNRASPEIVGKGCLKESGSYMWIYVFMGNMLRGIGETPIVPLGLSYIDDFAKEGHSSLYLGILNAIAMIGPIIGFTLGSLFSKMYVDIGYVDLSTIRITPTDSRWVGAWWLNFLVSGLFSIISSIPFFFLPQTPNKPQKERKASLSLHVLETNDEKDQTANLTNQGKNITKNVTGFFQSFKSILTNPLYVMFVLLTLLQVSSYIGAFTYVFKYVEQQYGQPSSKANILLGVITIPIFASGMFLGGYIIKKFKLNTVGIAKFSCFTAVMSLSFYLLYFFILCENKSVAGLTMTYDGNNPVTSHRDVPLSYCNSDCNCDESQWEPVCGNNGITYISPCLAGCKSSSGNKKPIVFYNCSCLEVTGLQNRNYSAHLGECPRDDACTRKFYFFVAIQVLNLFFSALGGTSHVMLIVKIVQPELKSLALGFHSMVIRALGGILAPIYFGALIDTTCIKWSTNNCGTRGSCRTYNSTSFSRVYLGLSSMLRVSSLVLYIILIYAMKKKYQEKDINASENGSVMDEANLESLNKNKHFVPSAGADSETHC

Hepatitis B virus [11] = assay: as §2, with “HBV” for “HBV genotype C”, “in HBV viral transcription” for “in HBeAg secretion”, “at 10” for “at 2”, “by DIG-labelled GAPDH based northern blot analysis” for “by ELISA”; type: functional, organism-based; conditions: time 28.0 hrs
Summary of the method: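 Infected HepG2-NTCP cells given compound either with the HBV inoculum or at dpi 3–5; RNA extracted with TRIzol, run on 1.0% agarose–formaldehyde/MOPS gel. Northern blot as for Southern, probed with DIG-labelled full-length HBV genome plus DIG-labelled GAPDH probe.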

[12] = Intrinsic clearance in human liver microsomes at 1 uM preincubated for 5 mins followed by NADPH addition and measured upto 60 mins by LC-MS analysis; type: ADME, Microsome; conditions: read-out: CLH
Summary of the method: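 Human or mouse liver microsomes, final 1 mg/mL in 0.05 M phosphate buffer pH 7.4; compound final 1 μM, preincubated 37 °C 5 min, started with 1 mM NADPH; sampled at 0, 5, 15, 30, 60 min, methanol quench, −20 °C 1 h, centrifuged, supernatant by LC–MS.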

[13] = Bioavailability in C57BL/6 mouse at 10 mg/kg, ip; type: ADME, organism-based; conditions: in vivo; summary of the method: as §1
Hepatitis delta virus [14] = assay: Antiviral activity […] infected in C57B/L transgenic mouse harbouring human NTCP assessed as decrease in viral RNA levels in liver at 40 mg/kg, ip administered as single dose followed by HDV challenge at day 2 and measured at day 8 post infection by qPCR analysis; type: functional, organism-based; conditions: time 8.0 day; summary of the method: as §5
[15] = molecular target: T2, Ileal sodium/bile acid cotransporter (Homo sapiens, UniProt Q12908); assay: Inhibition of human ASBT
T2 sequence (Q12908 whole entry): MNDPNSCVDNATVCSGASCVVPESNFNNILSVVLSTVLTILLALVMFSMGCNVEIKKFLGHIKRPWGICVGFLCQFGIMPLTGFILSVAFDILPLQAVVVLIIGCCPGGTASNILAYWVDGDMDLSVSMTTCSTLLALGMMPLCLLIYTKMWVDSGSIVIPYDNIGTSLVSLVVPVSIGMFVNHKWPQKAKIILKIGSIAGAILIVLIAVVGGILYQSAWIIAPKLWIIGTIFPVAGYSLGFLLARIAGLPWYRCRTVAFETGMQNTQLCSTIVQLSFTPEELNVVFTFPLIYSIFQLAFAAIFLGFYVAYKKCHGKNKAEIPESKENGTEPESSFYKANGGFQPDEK

CC[C@@H]1NC(=O)[C@H]([C@@H]2O[C@@H](Sc3cccc(OCc4ccccc4)c3)C[C@H]2C)N(C)C(=O)[C@H](C(C)C)N(C)C(=O)[C@H](CC(C)C)N(C)C(=O)[C@H](CC(C)C)N(C)C(=O)[C@@H](C)NC(=O)[C@H](C)NC(=O)[C@H](CC(C)C)N(C)C(=O)[C@H](C(C)C)NC(=O)[C@H](CC(C)C)N(C)C(=O)CN(C)C1=O
Cmax [1]: 12400 ng/mL
Activity (HepG2): Active
half-life [2]: 5.68 h
IC50 (Hepatitis B virus [3]): 110 nM
IC50 (Hepatitis B virus [4]): 59 nM
Activity (Hepatitis B virus [5]): Active
half-life [6]: 5.65 h
Activity (Hepatitis B virus [7]): Dose-dependent effect
half-life [8]: 6.03 h
Activity (Hepatitis delta virus [9]): Active
IC50 [10]: 2270 nM
Activity (Hepatitis B virus [11]): Active
microsomal CLint at 1 µM [12]: 8 µL/min/mg
bioavailability [13]: 110%
Activity (Hepatitis delta virus [14]): Active
inhibition (INH) [15]: Not Active
